Measurements from ChEMBL document CHEMBL3603770, “Synthesis and cytotoxic activities of 2-substituted (25R)-spirostan-1,4,6-triene-3-ones via ring-opening/elimination and 'click' strategy” (Bioorg Med Chem Lett, 2015).

How the values were obtained:
Format in all cases: functional, cell-based
[1] = Antiproliferative activity against human CaSki cells incubated for 48 hrs by MTT assay; details: Ca-Ski
Method in brief: (§1)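 Human tumour cells exposed to compounds for 48 h at 37 °C; viability read by MTT. Growth inhibition (%) measured in triplicate at 5, 10, 20, 40, 80 and 160 μM; data as mean ± standard deviation. IC50 calculated from percentage inhibition of cell growth.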

[2] = tested on: HepG2; test: Antiproliferative activity against human HepG2 cells incubated for 48 hrs by MTT assay; details: HepG2, 48 h; method in brief: as §1
[3] = tested on: HeLa; test: Antiproliferative activity against human HeLa cells incubated for 48 hrs by MTT assay; method in brief: as §1

Row | SMILES | IC50 [2] [µM] | IC50 [3] [µM] | IC50 [1] [µM]
1 | C[C@@H]1CC[C@@]2(OC1)O[C@H]1C[C@H]3[C@@H]4C=CC5=CC(=O)C(OCc6cn(Cc7ccccc7)nn6)=C[C@]5(C)[C@H]4CC[C@]3(C)[C@H]1[C@@H]2C | 53.4 | > 100 | 10.9
2 | Cc1ccc(C(=O)Cn2cc(COC3=C[C@@]4(C)C(=CC3=O)C=C[C@H]3[C@@H]5C[C@@H]6O[C@]7(CC[C@@H](C)CO7)[C@@H](C)[C@@H]6[C@@]5(C)CC[C@@H]34)nn2)cc1 | 76.1 | > 100 | > 100
3 | C[C@@H]1CC[C@@]2(OC1)O[C@H]1C[C@H]3[C@@H]4C=CC5=CC(=O)C(OCc6cn(Cc7ccc(Cn8cc(COC9=C[C@@]%10(C)C(=CC9=O)C=C[C@H]9[C@@H]%11C[C@@H]%12O[C@]%13(CC[C@@H](C)CO%13)[C@@H](C)[C@@H]%12[C@@]%11(C)CC[C@@H]9%10)nn8)cc7)nn6)=C[C@]5(C)[C@H]4CC[C@]3(C)[C@H]1[C@@H]2C | > 100 | > 100 | > 100
4 | C[C@@H]1CC[C@@]2(OC1)O[C@H]1C[C@H]3[C@@H]4C=CC5=CC(=O)C(OCc6cn(CC(=O)c7ccc(O)cc7)nn6)=C[C@]5(C)[C@H]4CC[C@]3(C)[C@H]1[C@@H]2C | 52.8 | > 100 | 98.7
5 | C[C@@H]1CC[C@@]2(OC1)O[C@H]1C[C@H]3[C@@H]4C=CC5=CC(=O)C(OCc6cn(CC(=O)c7cccc(Br)c7)nn6)=C[C@]5(C)[C@H]4CC[C@]3(C)[C@H]1[C@@H]2C | 88.1 | > 100 | > 100
6 | C[C@@H]1CC[C@@]2(OC1)O[C@H]1C[C@H]3[C@@H]4C=CC5=CC(=O)C(OCc6cn(CC(=O)c7cccc(O)c7)nn6)=C[C@]5(C)[C@H]4CC[C@]3(C)[C@H]1[C@@H]2C | 45.6 | > 100 | 9.4
7 | C[C@@H]1CC[C@@]2(OC1)O[C@H]1C[C@H]3[C@@H]4C=CC5=CC(=O)C(OCc6cn(CC(=O)c7ccc(Br)cc7)nn6)=C[C@]5(C)[C@H]4CC[C@]3(C)[C@H]1[C@@H]2C | 53.7 | > 100 | > 100
8 | COc1ccc(Cn2cc(COC3=C[C@@]4(C)C(=CC3=O)C=C[C@H]3[C@@H]5C[C@@H]6O[C@]7(CC[C@@H](C)CO7)[C@@H](C)[C@@H]6[C@@]5(C)CC[C@@H]34)nn2)cc1 | 41.8 | > 100 | 67
9 | COc1ccc(C(=O)Cn2cc(COC3=C[C@@]4(C)C(=CC3=O)C=C[C@H]3[C@@H]5C[C@@H]6O[C@]7(CC[C@@H](C)CO7)[C@@H](C)[C@@H]6[C@@]5(C)CC[C@@H]34)nn2)cc1 | > 100 | > 100 | > 100
10 | C[C@@H]1CC[C@@]2(OC1)O[C@H]1C[C@H]3[C@@H]4C=CC5=CC(=O)C(OCc6cn(Cc7ccc(CN=[N+]=[N-])cc7)nn6)=C[C@]5(C)[C@H]4CC[C@]3(C)[C@H]1[C@@H]2C | > 100 | > 100 | > 100
11 | C[C@@H]1CC[C@@]2(OC1)O[C@H]1C[C@H]3[C@@H]4C=CC5=CC(=O)C(OCc6cn(CC(=O)c7ccccc7)nn6)=C[C@]5(C)[C@H]4CC[C@]3(C)[C@H]1[C@@H]2C | 60.2 | > 100 | 99

The next lines start with results.

Row | IC50 [2] [µM] | IC50 [3] [µM] | SMILES | IC50 [1] [µM]
12 | 40.2 | 48.1 | CC(=O)Cn1cc(COC2=C[C@@]3(C)C(=CC2=O)C=C[C@H]2[C@@H]4C[C@@H]5O[C@]6(CC[C@@H](C)CO6)[C@@H](C)[C@@H]5[C@@]4(C)CC[C@@H]23)nn1 | 11.8
13 | > 100 | > 100 | C[C@@H]1CC[C@@]2(OC1)O[C@H]1C[C@H]3[C@@H]4C=CC5=CC(=O)C(OCc6cn(CC#N)nn6)=C[C@]5(C)[C@H]4CC[C@]3(C)[C@H]1[C@@H]2C | > 100
14 | 53.4 | > 100 | CC(C)COC1=C[C@@]2(C)C(=CC1=O)C=C[C@H]1[C@@H]3C[C@@H]4O[C@]5(CC[C@@H](C)CO5)[C@@H](C)[C@@H]4[C@@]3(C)CC[C@@H]12 | 33.5
15 | > 100 | > 100 | C[C@@H]1CC[C@@]2(OC1)O[C@H]1C[C@H]3[C@@H]4C=CC5=CC(=O)C(OCc6cn(-c7ccccc7)nn6)=C[C@]5(C)[C@H]4CC[C@]3(C)[C@H]1[C@@H]2C | > 100
16 | 85 | 71.6 | CCCCOC1=C[C@@]2(C)C(=CC1=O)C=C[C@H]1[C@@H]3C[C@@H]4O[C@]5(CC[C@@H](C)CO5)[C@@H](C)[C@@H]4[C@@]3(C)CC[C@@H]12 | 39.5
17 | 77.1 | > 100 | COC1=C[C@@]2(C)C(=CC1=O)C=C[C@H]1[C@@H]3C[C@@H]4O[C@]5(CC[C@@H](C)CO5)[C@@H](C)[C@@H]4[C@@]3(C)CC[C@@H]12 | 28.5
18 | 90.7 | 57.4 | C#CCOC1=C[C@@]2(C)C(=CC1=O)C=C[C@H]1[C@@H]3C[C@@H]4O[C@]5(CC[C@@H](C)CO5)[C@@H](C)[C@@H]4[C@@]3(C)CC[C@@H]12 | 23.2
19 | 61.6 | 80.3 | CCCOC1=C[C@@]2(C)C(=CC1=O)C=C[C@H]1[C@@H]3C[C@@H]4O[C@]5(CC[C@@H](C)CO5)[C@@H](C)[C@@H]4[C@@]3(C)CC[C@@H]12 | 32.1
20 | 61.3 | > 100 | CC(C)OC1=C[C@@]2(C)C(=CC1=O)C=C[C@H]1[C@@H]3C[C@@H]4O[C@]5(CC[C@@H](C)CO5)[C@@H](C)[C@@H]4[C@@]3(C)CC[C@@H]12 | 29.3
21 | 44 | > 100 | CCOC(=O)Cn1cc(COC2=C[C@@]3(C)C(=CC2=O)C=C[C@H]2[C@@H]4C[C@@H]5O[C@]6(CC[C@@H](C)CO6)[C@@H](C)[C@@H]5[C@@]4(C)CC[C@@H]23)nn1 | 68.9
22 | > 100 | > 100 | CCOC1=C[C@@]2(C)C(=CC1=O)C=C[C@H]1[C@@H]3C[C@@H]4O[C@]5(CC[C@@H](C)CO5)[C@@H](C)[C@@H]4[C@@]3(C)CC[C@@H]12 | > 100
